Laboratory results taken from ChEMBL document CHEMBL3286300, “Fluorine modulates species selectivity in the triazolopyrimidine class of Plasmodium falciparum dihydroorotate dehydrogenase inhibitors” (J Med Chem, 2014).

Legend:
[1] = biological target: T1, Dihydroorotate dehydrogenase (quinone), mitochondrial (Homo sapiens, UniProt Q02127); experiment: Inhibition of C-terminal His6-tagged human DHODH (amino acid residues 33 to 396) expressed in Escherichia coli BL21 cells assessed as orotic acid production using dihydroorotate as substrate by direct assay in presence of oxygen depleting system
[2] = test system: BL21; experiment: Ratio of IC50 for C-terminal His6-tagged human DHODH (amino acid residues 30 to 396) R136A mutant expressed in Escherichia coli BL21 cells to IC50 for C-terminal His6-tagged wild type human DHODH (amino acid residues 30 to 396) expressed in Escherichia coli BL21 cells
[3] = test system: BL21; experiment: Ratio of IC50 for C-terminal His6-tagged human DHODH (amino acid residues 30 to 396) L46A mutant expressed in Escherichia coli BL21 cells to IC50 for C-terminal His6-tagged wild type human DHODH (amino acid residues 30 to 396) expressed in Escherichia coli BL21 cells
[4] = test system: Plasmodium falciparum; experiment: Antimalarial activity against Plasmodium falciparum 3D7 infected in RBC after 72 hrs by SYBR green dye based flow cytometry; format: functional, organism-based; details: 3D7, 72 h
[5] = test system: BL21; experiment: Ratio of IC50 for C-terminal His6-tagged human DHODH (amino acid residues 30 to 396) L359A mutant expressed in Escherichia coli BL21 cells to IC50 for C-terminal His6-tagged wild type human DHODH (amino acid residues 30 to 396) expressed in Escherichia coli BL21 cells
[6] = biological target: T1, Dihydroorotate dehydrogenase (quinone), mitochondrial; experiment: Inhibition of C-terminal His6-tagged human DHODH (amino acid residues 30 to 396) expressed in Escherichia coli BL21 cells assessed as orotic acid production using dihydroorotate as substrate by DCIP dye-based assay
Procedure, shortened: (§1)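 Assay buffer 100 mM Hepes pH 8.0, 150 mM NaCl, 10% glycerol, 0.1% Triton, with 0.2 mM DHO, 0.02 mM CoQD and 0.12 mM DCIP. DCIP reduction read at 600 nm, 25 °C, started with 2–10 nM enzyme. Inhibitor 0.01–100 μM in 3-fold steps, triplicate. IC50 from a three-parameter fit of vi/vo.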

[7] = Inhibition of C-terminal His6-tagged human DHODH (amino acid residues 30 to 396) H56A mutant expressed in Escherichia coli BL21 cells assessed as orotic acid production using dihydroorotate as substrate by direct assay in presence of oxygen depleting system
[8] = biological target: T2, Dihydroorotate dehydrogenase (Plasmodium falciparum, UniProt Q54A96); experiment: Inhibition of N-terminal His6-tagged recombinant Plasmodium falciparum DHODH (amino acid residues 158 to 569) expressed in Escherichia coli BL21 cells assessed as orotic acid production using dihydroorotate as substrate by DCIP dye-based assay
T2 sequence (Q54A96 whole entry): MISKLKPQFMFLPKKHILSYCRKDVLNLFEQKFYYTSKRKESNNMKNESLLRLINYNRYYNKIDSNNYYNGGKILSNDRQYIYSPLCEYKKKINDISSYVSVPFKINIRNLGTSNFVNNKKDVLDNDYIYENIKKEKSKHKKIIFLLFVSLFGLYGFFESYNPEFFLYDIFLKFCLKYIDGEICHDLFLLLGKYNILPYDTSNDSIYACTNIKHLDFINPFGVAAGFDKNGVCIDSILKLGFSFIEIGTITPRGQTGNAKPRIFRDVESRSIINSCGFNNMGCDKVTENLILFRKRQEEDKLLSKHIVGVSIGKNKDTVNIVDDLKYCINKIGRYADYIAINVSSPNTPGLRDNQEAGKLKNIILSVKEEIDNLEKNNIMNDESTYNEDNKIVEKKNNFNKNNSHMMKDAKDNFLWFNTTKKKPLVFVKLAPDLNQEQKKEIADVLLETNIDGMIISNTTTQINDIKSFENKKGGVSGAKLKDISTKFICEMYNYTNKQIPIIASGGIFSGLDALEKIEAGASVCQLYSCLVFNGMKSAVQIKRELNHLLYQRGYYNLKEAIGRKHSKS
Procedure, shortened: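 The assay buffer was 100 mM Hepes pH 8.0, 150 mM NaCl, 10% glycerol, 0.1% Triton, with 0.2 mM DHO, 0.02 mM CoQD and 0.12 mM DCIP. Runs started with 2–10 nM enzyme at 25 °C, reading A600 initial rates. Inhibitor was 0.01–100 μM in 3-fold steps, in triplicate. IC50 came from a three-parameter log[I]-response fit.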

[9] = biological target: T2, Dihydroorotate dehydrogenase; experiment: Binding affinity to Plasmodium falciparum DHODH by isothermal titration calorimetry
Procedure, shortened: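 ITC at 30 °C in 10 mM Hepes pH 7.8, 20 mM NaCl, 5% glycerol, 1 mM LDAO, 0.2% DMSO. PfDHODH (5–10 μM) in the cell was titrated with 50 μM inhibitor. Triplicate runs.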

[10] = biological target: Dihydroorotate dehydrogenase (quinone), mitochondrial (Mus musculus, UniProt O35435); experiment: Inhibition of mouse DHODH (amino acid residues 30 to 396) expressed in Escherichia coli BL21 cells assessed as orotic acid production using dihydroorotate as substrate by DCIP dye-based assay
Procedure, shortened: as §1

[11] = Inhibition of C-terminal His6-tagged human DHODH (amino acid residues 30 to 396) L359A mutant expressed in Escherichia coli BL21 cells assessed as orotic acid production using dihydroorotate as substrate by direct assay in presence of oxygen depleting system
[12] = Inhibition of C-terminal His6-tagged human DHODH (amino acid residues 30 to 396) L46A mutant expressed in Escherichia coli BL21 cells assessed as orotic acid production using dihydroorotate as substrate by direct assay in presence of oxygen depleting system
[13] = Partition coefficient, log D of the compound at pH 7.4 by chromatography; format: physicochemical; details: octanol/water
Procedure, shortened: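 LogD at pH 7.4 estimated from chromatographic retention, compared against standards of known partition coefficient.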

[14] = biological target: T3, Dihydroorotate dehydrogenase (quinone), mitochondrial (Rattus norvegicus, UniProt Q63707); experiment: Inhibition of rat DHODH (amino acid residues 30 to 396) expressed in Escherichia coli BL21 cells assessed as orotic acid production using dihydroorotate as substrate by DCIP dye-based assay
Procedure, shortened: as §1

[15] = Inhibition of C-terminal His6-tagged human DHODH (amino acid residues 30 to 396) R136A mutant expressed in Escherichia coli BL21 cells assessed as orotic acid production using dihydroorotate as substrate by direct assay in presence of oxygen depleting system
[16] = Inhibition of dog DHODH (amino acid residues 48 to 414) expressed in Escherichia coli BL21 cells assessed as orotic acid production using dihydroorotate as substrate by DCIP dye-based assay; parameters: species or system Canis lupus familiaris
Procedure, shortened: as §1

[17] = biological target: T3, Dihydroorotate dehydrogenase (quinone), mitochondrial; experiment: Binding affinity to rat DHODH by isothermal titration calorimetry
Procedure, shortened: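 Run at 30 °C in 10 mM Hepes pH 7.8, 20 mM NaCl, 5% glycerol, 1 mM LDAO, 0.2% DMSO. Rat DHODH (5–8 μM) in the cell, titrated with 50 μM inhibitor. Triplicate runs, analysed with NITPIC and SEDPHAT.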

[18] = test system: BL21; experiment: Selectivity ratio of IC50 for C-terminal His6-tagged human DHODH (amino acid residues 30 to 396) expressed in Escherichia coli BL21 cells to IC50 for N-terminal His6-tagged recombinant Plasmodium falciparum DHODH (amino acid residues 158 to 569) expressed in Escherichia coli BL21 cells

T3 sequence (Q63707 whole entry, the tested form may be a part): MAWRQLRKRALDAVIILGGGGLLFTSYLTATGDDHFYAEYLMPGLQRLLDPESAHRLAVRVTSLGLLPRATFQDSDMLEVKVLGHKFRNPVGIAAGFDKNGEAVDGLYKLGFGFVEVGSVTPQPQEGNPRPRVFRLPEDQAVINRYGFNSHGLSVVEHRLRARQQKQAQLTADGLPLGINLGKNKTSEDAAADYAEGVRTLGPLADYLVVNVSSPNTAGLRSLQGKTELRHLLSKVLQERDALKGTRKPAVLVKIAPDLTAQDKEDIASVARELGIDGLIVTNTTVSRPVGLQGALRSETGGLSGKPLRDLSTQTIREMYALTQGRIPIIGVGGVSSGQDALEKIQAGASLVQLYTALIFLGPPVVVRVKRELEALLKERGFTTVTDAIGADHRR
T1 sequence (Q02127 whole entry, the tested form may be a part): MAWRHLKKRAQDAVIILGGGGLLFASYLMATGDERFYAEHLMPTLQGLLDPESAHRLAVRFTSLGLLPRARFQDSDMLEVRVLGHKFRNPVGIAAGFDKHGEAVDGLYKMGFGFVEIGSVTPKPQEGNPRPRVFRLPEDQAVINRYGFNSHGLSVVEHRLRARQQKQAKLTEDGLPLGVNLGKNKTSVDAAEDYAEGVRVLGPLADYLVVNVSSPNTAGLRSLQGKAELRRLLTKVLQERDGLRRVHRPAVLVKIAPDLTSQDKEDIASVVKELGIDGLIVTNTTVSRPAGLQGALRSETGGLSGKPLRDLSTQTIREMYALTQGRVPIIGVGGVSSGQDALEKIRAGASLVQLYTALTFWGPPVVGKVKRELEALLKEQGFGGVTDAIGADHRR
Dihydroorotate dehydrogenase (quinone), mitochondrial (Mus musculus, UniProt O35435), sequence (O35435 whole entry, the tested form may be a part): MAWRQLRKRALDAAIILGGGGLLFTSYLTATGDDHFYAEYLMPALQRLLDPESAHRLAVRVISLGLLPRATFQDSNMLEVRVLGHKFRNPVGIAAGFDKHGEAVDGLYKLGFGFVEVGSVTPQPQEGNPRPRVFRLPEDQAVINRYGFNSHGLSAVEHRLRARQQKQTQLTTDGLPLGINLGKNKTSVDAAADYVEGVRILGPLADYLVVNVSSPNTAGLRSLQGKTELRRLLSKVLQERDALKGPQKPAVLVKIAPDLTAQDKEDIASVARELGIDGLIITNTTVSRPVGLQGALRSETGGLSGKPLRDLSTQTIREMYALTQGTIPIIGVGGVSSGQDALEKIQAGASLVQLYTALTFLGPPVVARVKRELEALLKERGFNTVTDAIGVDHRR

| SMILES | IC50 [1] | Ratio IC50 [2] | Ratio IC50 [3] | IC50 [4] | Ratio IC50 [5] | IC50 [6] | IC50 [7] | IC50 [8] | Kd [9] | IC50 [10] | IC50 [11] | IC50 [12] | logD [13] | IC50 [14] | IC50 [15] | IC50 [16] | Kd [17] | Ratio IC50 [18] |
| --- | --- | --- | --- | --- | --- | --- | --- | --- | --- | --- | --- | --- | --- | --- | --- | --- | --- | --- |
| Cc1cc(Nc2cc(F)c(C(F)(F)F)c(F)c2)n2nc(C(F)(F)F)nc2n1 | 2100 nM | 50 | 50 | 1.8 nM | 10 | 1600 nM | 900 nM | 22 nM | 9.6 nM | 88 nM | 35000 nM | > 100000 nM | 5.01 | 49 nM | > 100000 nM | 320 nM | – | – |
| Cc1cc(Nc2ccc(C(F)(F)F)cc2)n2ncnc2n1 | – | – | – | – | – | – | – | – | – | > 100000 nM | – | – | 3.55 | – | – | > 100000 nM | – | – |
| Cc1cc(Nc2ccc(C(F)(F)F)cc2)n2nc(C(C)(F)F)nc2n1 | > 100000 nM | – | – | 3.6 nM | – | > 100000 nM | > 100000 nM | 46 nM | 27 nM | – | > 100000 nM | > 100000 nM | 4.05 | – | > 100000 nM | > 100000 nM | – | – |
| Cc1cc(Nc2cc(F)c(C(F)(F)F)c(F)c2)n2nc(C(C)(F)F)nc2n1 | 2700 nM | 50 | 50 | 12 nM | > 50 | 2100 nM | 5300 nM | 20 nM | 5.1 nM | 180 nM | > 100000 nM | > 100000 nM | 4.46 | 130 nM | > 100000 nM | 700 nM | 48 nM | 100 |
| Cc1cc(Nc2cc(F)c(C(F)(F)F)c(F)c2)n2ncnc2n1 | – | – | – | – | – | > 100000 nM | – | – | – | > 30000 nM | – | – | – | 37000 nM | – | > 100000 nM | – | > 769 |
| Cc1cc(Nc2ccc(C(F)(F)F)cc2)n2nc(C(F)(F)F)nc2n1 | – | – | – | 6.3 nM | – | > 100000 nM | – | – | – | 9700 nM | – | – | – | 3500 nM | – | 86000 nM | – | – |
| Cc1cc(Nc2ccc(C(F)(F)F)c(F)c2)n2nc(C(C)(F)F)nc2n1 | 45000 nM | – | – | 3.9 nM | – | 17000 nM | 67000 nM | 35 nM | 9.8 nM | 1600 nM | > 100000 nM | > 100000 nM | 4.25 | 800 nM | > 100000 nM | 7200 nM | – | – |
